Experimental data published in ChEMBL document CHEMBL1139925, “Synthesis and topoisomerase poisoning activity of A-ring and E-ring substituted luotonin A derivatives” (2007).

Legend:
Assay type in all cases: functional
MCF7 [1] = experiment: Growth inhibition of MCF7 cells after 4 days; settings: Homo sapiens, MCF7, 96 h
Summary of the method: (§1)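 Adherent lines (HeLa S3 in MEM/7% FCS; MCF7 and ADR-Res) seeded at 2 · 10^3 cells per well. After one day, compounds in DMSO were diluted in culture medium over a 5-point range and added. Cells stained with 0.2% crystal violet in 20% ethanol for 1 h, washed, solubilized in 10% acetic acid, A570 read. GI50 = concentration giving 50% growth inhibition versus control.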

CEM/C2 [2] = experiment: Ratio of GI50 for camptothecin-resistant human CEM/C2 cells to GI50 for human CEM cells
Summary of the method: (§2)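 Relative resistance index from GI50 values in paired 5-point growth inhibition assays run in parallel: GI50 in the mutant line (CEM/C2 or MX2) divided by GI50 in its parental line (CEM or HL60).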

CEM/C2 [3] = experiment: Growth inhibition of topoisomerase 1 mutated CEM/C2 cells by Alamar blue assay; settings: Homo sapiens
Summary of the method: (§3)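 Leukemia lines (CEM, topo I-mutant CEM/C2, HL60, topo II-mutant MX2) seeded in 96-well plates. HL60/MX2 were kept in RPMI1640 with 10% FCS, 10 mM Hepes and 2 mM glutamine. After one day, DMSO-dissolved compounds were diluted in medium over a 5-point range and added. GI50 = concentration giving 50% growth inhibition versus control.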

[4] = Growth inhibition of topoisomerase 2 mutated mitoxantrone-resistant MX2 cells by Alamar blue assay; settings: Homo sapiens; summary of the method: as §3
HL-60 [5] = experiment: Growth inhibition of human HL60 cells by Almar blue assay; summary of the method: as §3
MCF7 [6] = experiment: Growth inhibition of adriamycin-resistant MCF7 cells after 4 days; settings: Homo sapiens, MCF7, 96 h; summary of the method: as §1
HeLa = experiment: Growth inhibition of HeLa cells after 4 days; settings: Homo sapiens, 96 h; summary of the method: as §1
CCRF-CEM = experiment: Growth inhibition of human CEM cells by Alamar blue assay; summary of the method: as §3
HL-60 [7] = experiment: Ratio of GI50 for mitoxantrone-resistant human MX2 cells to GI50 for human HL60 cells; summary of the method: as §2

CCN(CC)CCOc1ccc2nc3c(cc2c1)Cn1c-3nc2ccccc2c1=O
GI50 (MCF7 [1]): 3 µM
RatioGI50 (CEM/C2 [2]): 2
GI50 (CEM/C2 [3]): 7 µM
GI50 [4]: 10 µM
GI50 (HL-60 [5]): 4 µM
GI50 (MCF7 [6]): 4 µM
GI50 (HeLa): 2 µM
GI50 (CCRF-CEM): 3 µM
RatioGI50 (HL-60 [7]): 2.5

CN(C)CCOc1ccc2nc3c(cc2c1)Cn1c-3nc2ccccc2c1=O
GI50 (MCF7 [1]): 2 µM
RatioGI50 (CEM/C2 [2]): 2
GI50 (CEM/C2 [3]): 7 µM
GI50 [4]: 9 µM
GI50 (HL-60 [5]): 4 µM
GI50 (MCF7 [6]): 4 µM
GI50 (HeLa): 2 µM
GI50 (CCRF-CEM): 3 µM
RatioGI50 (HL-60 [7]): 2

CN(C)Cc1c(O)ccc2nc3c(cc12)Cn1c-3nc2ccccc2c1=O
GI50 (MCF7 [1]): 13 µM
RatioGI50 (CEM/C2 [2]): >1.5
GI50 (CEM/C2 [3]): > 40 µM
GI50 [4]: > 40 µM
GI50 (HL-60 [5]): 20 µM
GI50 (MCF7 [6]): > 20 µM
GI50 (HeLa): 10 µM
GI50 (CCRF-CEM): 30 µM
RatioGI50 (HL-60 [7]): >2

O=c1c2ccccc2nc2n1Cc1cc3c(CN4CCOCC4)c(O)ccc3nc1-2
GI50 (MCF7 [1]): > 20 µM
GI50 (MCF7 [6]): > 20 µM
GI50 (HeLa): > 20 µM

O=c1c2ccccc2nc2n1Cc1cc3cc(O)ccc3nc1-2 [10-HYDROXYLUOTONIN A]
GI50 (MCF7 [1]): > 20 µM
GI50 (MCF7 [6]): > 20 µM
GI50 (HeLa): > 10 µM

COc1ccc2nc3c(cc2c1)Cn1c-3nc2ccccc2c1=O [10-METHOXYLUOTONIN A]
GI50 (MCF7 [1]): > 20 µM
GI50 (MCF7 [6]): > 20 µM
GI50 (HeLa): > 10 µM

CC(=O)Nc1cccc2c(=O)n3c(nc12)-c1nc2ccccc2cc1C3 [16-ACETAMIDOLUOTONIN A]
GI50 (MCF7 [1]): > 20 µM
GI50 (MCF7 [6]): > 20 µM
GI50 (HeLa): > 20 µM

Nc1cccc2c(=O)n3c(nc12)-c1nc2ccccc2cc1C3 [16-AMINOLUOTONIN A]
GI50 (MCF7 [1]): 2 µM
RatioGI50 (CEM/C2 [2]): >7
GI50 (CEM/C2 [3]): > 40 µM
GI50 [4]: > 40 µM
GI50 (HL-60 [5]): 15 µM
GI50 (MCF7 [6]): 3 µM
GI50 (HeLa): 2 µM
GI50 (CCRF-CEM): 6 µM
RatioGI50 (HL-60 [7]): >2.5

O=c1c2cccnc2nc2n1Cc1cc3ccccc3nc1-2 [16-AZALUOTONIN A]
GI50 (MCF7 [1]): > 20 µM
GI50 (MCF7 [6]): > 20 µM
GI50 (HeLa): > 20 µM

O=c1c2cccc(Cl)c2nc2n1Cc1cc3ccccc3nc1-2 [16-CHLOROLUOTONIN A]
GI50 (MCF7 [1]): 10 µM
GI50 (MCF7 [6]): 13 µM
GI50 (HeLa): > 10 µM

COc1cccc2c(=O)n3c(nc12)-c1nc2ccccc2cc1C3 [16-METHOXYLUOTONIN A]
GI50 (MCF7 [1]): > 20 µM
GI50 (MCF7 [6]): > 20 µM
GI50 (HeLa): 12 µM

O=c1c2cc(O)c(O)cc2nc2n1Cc1cc3ccccc3nc1-2 [17,18-DIHYDROXYLUOTONIN A]
GI50 (MCF7 [1]): 10 µM
RatioGI50 (CEM/C2 [2]): >4
GI50 (CEM/C2 [3]): > 40 µM
GI50 [4]: > 40 µM
GI50 (HL-60 [5]): > 40 µM
GI50 (MCF7 [6]): > 20 µM
GI50 (HeLa): 6 µM
GI50 (CCRF-CEM): 9 µM

COc1cc2nc3n(c(=O)c2cc1OC)Cc1cc2ccccc2nc1-3 [17,18-DIMETHOXYLUOTONIN A]
GI50 (MCF7 [1]): > 20 µM
GI50 (MCF7 [6]): > 20 µM
GI50 (HeLa): > 10 µM

CC[C@@]1(O)C(=O)OCc2c1cc1n(c2=O)Cc2cc3ccccc3nc2-1 [CAMPTOTHECIN]
GI50 (MCF7 [1]): 0.01 µM
RatioGI50 (CEM/C2 [2]): >500
GI50 (CEM/C2 [3]): > 1 µM
GI50 [4]: 0.02 µM
GI50 (HL-60 [5]): 0.03 µM
GI50 (MCF7 [6]): 0.01 µM
GI50 (HeLa): 0.01 µM
GI50 (CCRF-CEM): 0.002 µM

CCc1c2c(nc3ccc(OC(=O)N4CCC(N5CCCCC5)CC4)cc13)-c1cc3c(c(=O)n1C2)COC(=O)[C@]3(O)CC [IRINOTECAN]
GI50 (MCF7 [1]): > 1 µM
GI50 (MCF7 [6]): > 1 µM
GI50 (HeLa): > 1 µM

O=c1c2ccccc2nc2n1Cc1cc3ccccc3nc1-2 [LUOTONIN A]
GI50 (MCF7 [1]): 3 µM
GI50 (CEM/C2 [3]): > 40 µM
GI50 (MCF7 [6]): 5 µM
GI50 (HeLa): 3 µM
GI50 (CCRF-CEM): ≥ 40 µM

O=C1c2c(O)ccc(O)c2C(=O)c2c(NCCNCCO)ccc(NCCNCCO)c21 [MITOXANTRONE]
GI50 [4]: 0.13 µM
GI50 (HL-60 [5]): 0.01 µM
RatioGI50 (HL-60 [7]): 13

CC[C@@]1(O)C(=O)OCc2c1cc1n(c2=O)Cc2cc3c(CN(C)C)c(O)ccc3nc2-1 [TOPOTECAN]
GI50 (MCF7 [1]): 0.05 µM
GI50 (MCF7 [6]): 0.04 µM
GI50 (HeLa): 0.03 µM
